{
  "source": "ChEMBL document CHEMBL4616714",
  "about": "“Discovery of CPI-1612: A Potent, Selective, and Orally Bioavailable EP300/CBP Histone Acetyltransferase Inhibitor” (ACS Med Chem Lett, 2020)",
  "key": {"JeKo-1 [1]": {"test_system": "JeKo-1", "experiment": "Growth inhibition of human JeKo1 cells incubated for 72 hrs by Cell Titer-Glo luminescent cell viability assay", "type": "functional", "conditions": "JeKo-1, 72 h"}, "[2]": {"target": "Histone acetyltransferase KAT2B (Homo sapiens) (UniProt Q92831)", "sequence (Q92831 whole entry, looked up)": "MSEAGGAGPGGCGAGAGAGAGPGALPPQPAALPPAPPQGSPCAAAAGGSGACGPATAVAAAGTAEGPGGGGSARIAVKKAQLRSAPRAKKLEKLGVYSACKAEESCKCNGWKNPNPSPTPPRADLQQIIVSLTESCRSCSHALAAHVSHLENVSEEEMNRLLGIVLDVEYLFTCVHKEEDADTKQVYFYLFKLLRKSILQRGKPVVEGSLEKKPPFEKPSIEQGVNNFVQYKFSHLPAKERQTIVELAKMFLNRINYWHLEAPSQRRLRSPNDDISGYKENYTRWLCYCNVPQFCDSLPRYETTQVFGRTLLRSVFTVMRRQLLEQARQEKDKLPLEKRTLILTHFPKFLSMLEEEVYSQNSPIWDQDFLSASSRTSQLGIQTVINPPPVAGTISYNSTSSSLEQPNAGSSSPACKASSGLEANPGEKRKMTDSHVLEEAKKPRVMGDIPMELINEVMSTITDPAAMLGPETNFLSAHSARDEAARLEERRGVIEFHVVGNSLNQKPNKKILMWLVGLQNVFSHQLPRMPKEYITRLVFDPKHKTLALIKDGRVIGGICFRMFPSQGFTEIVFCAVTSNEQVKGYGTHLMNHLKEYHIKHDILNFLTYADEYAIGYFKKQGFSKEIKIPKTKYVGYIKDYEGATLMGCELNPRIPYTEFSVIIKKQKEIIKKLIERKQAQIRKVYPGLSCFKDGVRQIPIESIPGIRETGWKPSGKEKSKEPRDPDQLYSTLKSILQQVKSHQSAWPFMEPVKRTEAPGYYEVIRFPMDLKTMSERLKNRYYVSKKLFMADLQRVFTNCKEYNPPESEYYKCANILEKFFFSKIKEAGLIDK", "experiment": "Inhibition of PCAF (unknown origin)"}, "[3]": {"experiment": "AUC/dose in Beagle dog at 0.5 mg/kg, iv or 1 mg/kg, po measured upto 24 hrs by LC-MS/MS analysis", "type": "ADME, organism-based, Canis lupus familiaris", "conditions": "in vivo", "summary_of_the_method": "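Single-compound dog PK: 0.5 mg/kg IV and 1.0 mg/kg PO dosing. Clearance, Vss, half-life, oral F% and AUC/dose were derived from these arms.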"}, "[4]": {"experiment": "Oral bioavailability in Sprague-Dawley rat at 5 mg/kg measured upto 8 hrs by LC-MS/MS analysis", "type": "ADME, organism-based", "conditions": "in vivo", "summary_of_the_method": "(§1)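 Rat PK run as a single-compound experiment, dosed 1.0 mg/kg IV and 5.0 mg/kg PO. Clearance, Vss, half-life, F% and AUC/dose were derived from these arms.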"}, "Cytochrome P450 2C8": {"target": "T1, Cytochrome P450 2C8 (Homo sapiens, UniProt P10632)", "T1 sequence (P10632 whole entry)": "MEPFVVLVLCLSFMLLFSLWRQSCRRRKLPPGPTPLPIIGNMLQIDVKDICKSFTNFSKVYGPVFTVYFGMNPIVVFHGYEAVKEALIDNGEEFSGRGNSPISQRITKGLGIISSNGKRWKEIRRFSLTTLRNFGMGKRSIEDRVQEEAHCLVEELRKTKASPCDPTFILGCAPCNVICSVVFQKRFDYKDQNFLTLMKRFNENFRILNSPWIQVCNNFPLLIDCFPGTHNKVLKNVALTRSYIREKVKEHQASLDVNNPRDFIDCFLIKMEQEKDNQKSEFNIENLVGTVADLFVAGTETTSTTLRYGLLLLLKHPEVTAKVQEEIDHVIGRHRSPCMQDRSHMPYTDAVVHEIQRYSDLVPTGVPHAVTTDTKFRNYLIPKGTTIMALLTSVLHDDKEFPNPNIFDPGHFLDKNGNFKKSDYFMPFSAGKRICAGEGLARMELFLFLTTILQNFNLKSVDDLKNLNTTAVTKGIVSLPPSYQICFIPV", "experiment": "Inhibition of CYP2C8 (unknown origin)", "type": "ADME"}, "Cytochrome P450 3A4": {"target": "Cytochrome P450 3A4 (Homo sapiens, UniProt P08684)", "experiment": "Inhibition of CYP3A4 (unknown origin)", "type": "ADME"}, "[5]": {"target": "Voltage-gated inwardly rectifying potassium channel KCNH2 (Homo sapiens, UniProt Q12809)", "experiment": "Inhibition of human ERG"}, "[6]": {"experiment": "Volume of distribution at steady state in CD-1 mouse at 1 mg/kg, iv or 5 mg/kg, po measured upto 8 hrs by LC-MS/MS analysis", "type": "ADME, organism-based", "conditions": "in vivo, read-out: Vdss", "summary_of_the_method": "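Mouse PK run as a single-compound experiment, dosed 1 mg/kg IV and 5 mg/kg PO. Clearance, Vss, half-life, F% and AUC/dose were derived from these arms.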"}, "[7]": {"experiment": "Protein binding in mouse plasma at 5 uM incubated for 6 hrs by LC-MS/MS analysis", "type": "ADME, cell-free", "conditions": "read-out: PPB (converted)", "summary_of_the_method": "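Single run per compound for each of the PAMPA, mouse plasma protein binding and mouse liver microsome clearance assays.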"}, "CREB-binding protein": {"target": "CREB-binding protein (Homo sapiens, UniProt Q92793)", "sequence (Q92793 whole entry)": "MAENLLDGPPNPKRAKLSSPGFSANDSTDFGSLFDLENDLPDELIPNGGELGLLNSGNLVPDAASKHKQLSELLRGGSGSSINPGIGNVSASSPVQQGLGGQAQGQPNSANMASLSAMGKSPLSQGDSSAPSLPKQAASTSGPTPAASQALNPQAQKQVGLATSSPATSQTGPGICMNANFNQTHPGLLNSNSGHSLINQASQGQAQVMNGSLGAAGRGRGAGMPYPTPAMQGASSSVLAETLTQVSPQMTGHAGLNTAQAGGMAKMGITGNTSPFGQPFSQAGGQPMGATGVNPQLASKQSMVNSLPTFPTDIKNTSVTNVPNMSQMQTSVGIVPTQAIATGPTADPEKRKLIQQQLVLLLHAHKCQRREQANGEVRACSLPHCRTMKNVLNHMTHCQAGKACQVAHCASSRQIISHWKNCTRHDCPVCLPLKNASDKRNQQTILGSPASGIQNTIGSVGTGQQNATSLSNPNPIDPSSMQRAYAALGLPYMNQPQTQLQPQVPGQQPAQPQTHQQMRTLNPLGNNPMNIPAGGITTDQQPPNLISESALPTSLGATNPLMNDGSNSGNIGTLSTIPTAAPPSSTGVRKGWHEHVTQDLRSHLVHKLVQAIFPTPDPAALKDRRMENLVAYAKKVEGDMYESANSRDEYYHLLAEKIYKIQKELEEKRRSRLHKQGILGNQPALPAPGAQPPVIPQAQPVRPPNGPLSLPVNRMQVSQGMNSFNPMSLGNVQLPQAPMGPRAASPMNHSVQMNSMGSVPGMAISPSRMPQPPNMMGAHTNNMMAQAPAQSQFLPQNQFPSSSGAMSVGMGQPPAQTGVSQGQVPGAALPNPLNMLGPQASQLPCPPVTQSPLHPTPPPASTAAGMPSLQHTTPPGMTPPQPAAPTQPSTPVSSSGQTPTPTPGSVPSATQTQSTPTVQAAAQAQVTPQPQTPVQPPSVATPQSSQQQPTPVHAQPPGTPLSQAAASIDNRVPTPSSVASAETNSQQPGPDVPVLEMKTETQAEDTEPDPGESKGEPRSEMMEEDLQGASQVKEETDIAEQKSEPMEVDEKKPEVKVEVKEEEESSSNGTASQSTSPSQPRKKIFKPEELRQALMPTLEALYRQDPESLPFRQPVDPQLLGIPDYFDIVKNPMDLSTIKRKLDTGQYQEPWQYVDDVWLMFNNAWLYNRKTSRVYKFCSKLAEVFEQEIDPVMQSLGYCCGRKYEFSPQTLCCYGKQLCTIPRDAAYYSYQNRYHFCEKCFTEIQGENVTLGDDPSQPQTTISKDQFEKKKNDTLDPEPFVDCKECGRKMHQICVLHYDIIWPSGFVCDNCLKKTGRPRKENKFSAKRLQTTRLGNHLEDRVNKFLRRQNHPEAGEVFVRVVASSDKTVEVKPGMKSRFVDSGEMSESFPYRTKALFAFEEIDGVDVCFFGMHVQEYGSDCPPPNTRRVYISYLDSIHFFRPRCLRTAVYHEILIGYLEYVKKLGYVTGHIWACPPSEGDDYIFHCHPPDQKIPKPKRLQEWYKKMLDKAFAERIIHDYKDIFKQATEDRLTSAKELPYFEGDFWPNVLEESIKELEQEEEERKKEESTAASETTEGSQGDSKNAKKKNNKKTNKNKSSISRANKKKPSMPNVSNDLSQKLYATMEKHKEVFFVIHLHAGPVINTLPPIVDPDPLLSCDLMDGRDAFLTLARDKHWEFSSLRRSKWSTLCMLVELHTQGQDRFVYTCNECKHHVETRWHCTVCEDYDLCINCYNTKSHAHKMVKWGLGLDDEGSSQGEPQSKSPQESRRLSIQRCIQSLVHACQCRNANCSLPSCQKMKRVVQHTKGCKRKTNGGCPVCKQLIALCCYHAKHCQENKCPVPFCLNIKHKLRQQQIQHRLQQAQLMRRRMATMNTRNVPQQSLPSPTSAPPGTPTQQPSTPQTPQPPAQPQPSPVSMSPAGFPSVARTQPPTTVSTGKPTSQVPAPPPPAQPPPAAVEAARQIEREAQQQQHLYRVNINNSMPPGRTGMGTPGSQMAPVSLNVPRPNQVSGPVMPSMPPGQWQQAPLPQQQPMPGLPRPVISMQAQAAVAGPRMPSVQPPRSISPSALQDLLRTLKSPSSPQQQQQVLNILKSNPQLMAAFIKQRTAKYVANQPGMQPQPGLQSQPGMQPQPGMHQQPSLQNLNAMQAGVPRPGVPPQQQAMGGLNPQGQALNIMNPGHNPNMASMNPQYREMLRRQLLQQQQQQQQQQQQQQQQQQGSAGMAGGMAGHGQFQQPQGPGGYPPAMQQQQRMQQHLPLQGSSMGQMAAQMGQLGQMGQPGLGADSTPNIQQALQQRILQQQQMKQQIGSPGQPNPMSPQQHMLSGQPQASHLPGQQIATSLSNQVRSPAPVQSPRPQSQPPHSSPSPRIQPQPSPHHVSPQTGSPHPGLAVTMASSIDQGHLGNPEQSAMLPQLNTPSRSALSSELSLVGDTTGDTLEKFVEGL", "experiment": "Binding affinity to recombinant full length CBP (unknown origin) incubated for 30 mins followed by H3(1 to 21) addition and measured after 1 hr by scintillation proximity assay", "summary_of_the_method": "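Biochemical HAT assays run by scintillation proximity; values are the average of two or more runs.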"}, "[8]": {"experiment": "Ratio of drug level in brain to plasma in CD-1 mouse at 5 mg/kg, po measured upto 8 hrs by LC-MS/MS analysis", "type": "ADME, organism-based", "conditions": "read-out: BPR"}, "JeKo-1 [9]": {"test_system": "JeKo-1", "experiment": "Antitumor activity in human JeKo1 cells xenografted in […] mouse assessed as reduction in H3K27 acetylation in mouse plasma at 0.5 mg/kg, po administered bid and measured on day 26 by FACS analysis", "type": "functional, organism-based", "summary_of_the_method": "(§2)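 JEKO-1 mantle cell lymphoma xenograft dosed 0.5 mg/kg PO BID. Read-outs were tumour growth inhibition, plasma H3K27Ac and tumour H3K18Ac.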"}, "Cytochrome P450 2C19": {"target": "Cytochrome P450 2C19 (Homo sapiens, UniProt P33261)", "sequence (P33261 whole entry)": "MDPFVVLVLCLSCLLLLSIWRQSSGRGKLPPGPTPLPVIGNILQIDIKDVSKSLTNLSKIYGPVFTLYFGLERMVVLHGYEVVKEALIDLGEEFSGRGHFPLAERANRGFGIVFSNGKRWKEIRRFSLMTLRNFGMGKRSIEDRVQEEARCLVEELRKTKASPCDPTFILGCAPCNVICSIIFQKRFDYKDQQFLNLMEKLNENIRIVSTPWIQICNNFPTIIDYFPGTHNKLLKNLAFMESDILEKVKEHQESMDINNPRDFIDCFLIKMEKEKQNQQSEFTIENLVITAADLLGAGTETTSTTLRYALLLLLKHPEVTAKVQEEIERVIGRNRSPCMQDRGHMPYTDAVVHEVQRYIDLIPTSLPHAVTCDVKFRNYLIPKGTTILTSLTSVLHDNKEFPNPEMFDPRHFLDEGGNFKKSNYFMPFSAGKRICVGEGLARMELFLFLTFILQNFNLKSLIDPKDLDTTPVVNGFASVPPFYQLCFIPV", "experiment": "Inhibition of CYP2C19 (unknown origin)", "type": "ADME"}, "JeKo-1 [10]": {"test_system": "JeKo-1", "experiment": "Antitumor activity in human JeKo1 cells xenografted in […] mouse assessed as tumor growth inhibition at 0.5 mg/kg, po administered bid and measured on day 26", "type": "functional", "conditions": "JeKo-1, po, read-out: TGI", "summary_of_the_method": "as §2"}, "[11]": {"experiment": "Clearance in Sprague-Dawley rat at 1 mg/kg, iv or 5 mg/kg, po measured upto 8 hrs by LC-MS/MS analysis", "type": "ADME, organism-based", "conditions": "in vivo", "summary_of_the_method": "as §1"}, "[12]": {"target": "Histone acetyltransferase KAT7 (Homo sapiens) (UniProt O95251)", "sequence (O95251 whole entry)": "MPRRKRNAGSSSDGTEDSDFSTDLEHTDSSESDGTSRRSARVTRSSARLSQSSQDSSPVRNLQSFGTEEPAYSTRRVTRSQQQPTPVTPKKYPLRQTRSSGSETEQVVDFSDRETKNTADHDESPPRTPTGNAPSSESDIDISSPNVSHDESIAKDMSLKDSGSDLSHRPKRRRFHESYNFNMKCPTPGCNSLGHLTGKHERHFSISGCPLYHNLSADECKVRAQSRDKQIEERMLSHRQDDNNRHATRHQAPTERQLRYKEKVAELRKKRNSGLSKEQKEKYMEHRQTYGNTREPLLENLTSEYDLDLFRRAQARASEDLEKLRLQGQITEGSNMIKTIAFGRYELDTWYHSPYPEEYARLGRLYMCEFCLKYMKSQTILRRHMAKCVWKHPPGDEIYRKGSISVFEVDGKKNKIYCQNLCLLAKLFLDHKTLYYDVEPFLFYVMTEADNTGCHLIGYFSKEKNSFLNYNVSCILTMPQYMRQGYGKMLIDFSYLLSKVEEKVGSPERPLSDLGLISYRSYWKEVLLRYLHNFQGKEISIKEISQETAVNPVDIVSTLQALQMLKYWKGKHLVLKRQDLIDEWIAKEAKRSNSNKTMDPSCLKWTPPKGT", "experiment": "Inhibition of MYST2 (unknown origin)"}, "hERG (KCNH2)": {"target": "hERG (KCNH2) (Homo sapiens, UniProt Q12809)", "experiment": "Inhibition of human ERG at 10 uM"}, "[13]": {"target": "Histone acetyltransferase type B catalytic subunit (Homo sapiens) (UniProt O14929)", "sequence (O14929 2-419 limits assumed)": "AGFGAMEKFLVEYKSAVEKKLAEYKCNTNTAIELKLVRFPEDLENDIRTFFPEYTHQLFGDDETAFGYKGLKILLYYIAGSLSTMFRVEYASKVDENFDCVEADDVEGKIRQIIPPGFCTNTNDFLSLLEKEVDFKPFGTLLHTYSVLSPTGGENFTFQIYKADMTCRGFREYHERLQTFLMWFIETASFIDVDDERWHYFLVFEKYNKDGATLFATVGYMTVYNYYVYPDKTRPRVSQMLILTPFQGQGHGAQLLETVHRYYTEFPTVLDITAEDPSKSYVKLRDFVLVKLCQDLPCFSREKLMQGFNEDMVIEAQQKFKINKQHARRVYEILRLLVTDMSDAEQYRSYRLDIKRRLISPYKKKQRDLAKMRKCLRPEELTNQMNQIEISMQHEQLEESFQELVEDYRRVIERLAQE", "experiment": "Inhibition of HAT1 (unknown origin)"}, "[14]": {"experiment": "Volume of distribution at steady state in CD-1 mouse at 0.5 mg/kg, iv or […], po measured upto 8 hrs by LC-MS/MS analysis", "type": "ADME, organism-based", "conditions": "in vivo, read-out: Vdss"}, "JeKo-1 [15]": {"test_system": "JeKo-1", "experiment": "Antitumor activity in human JeKo1 cells xenografted in […] mouse assessed as reduction in H3K18 acetylation in tumor at 0.5 mg/kg, po administered bid and measured on day 26 by FACS analysis", "type": "functional, organism-based", "summary_of_the_method": "as §2"}},
  "note": "pIC50: −log10 of the molar value. Active and inactive are the calls of the source. No cut-off for these calls is given here.",
  "data": [
    {"smiles": "C[C@H](CN[C@@H](C(=O)Nc1ccc(-c2cnn(C)c2)cn1)c1ccccc1)c1ccc(C#N)cc1", "values": [
      {"measurement": "GI50", "setting": "JeKo-1 [1]", "value": "< 0.0079", "unit": "µM"},
      {"measurement": "inhibition", "setting": "[2]", "value": "inactive"},
      {"measurement": "AUC/dose", "setting": "[3]", "value": 1690, "unit": "ng·h/mL"},
      {"measurement": "bioavailability", "setting": "[4]", "value": 9, "unit": "%"},
      {"measurement": "pIC50", "setting": "Cytochrome P450 2C8", "value": 5.72},
      {"measurement": "pIC50", "setting": "Cytochrome P450 3A4", "value": "< 4.30"},
      {"measurement": "pIC50", "setting": "[5]", "value": 4.98},
      {"measurement": "Vd", "setting": "[6]", "value": 2, "unit": "L/kg"},
      {"measurement": "fraction unbound at 6 h, 5 µM", "setting": "[7]", "value": 0.009},
      {"measurement": "pIC50", "setting": "CREB-binding protein", "value": 8.54},
      {"measurement": "Kp at 8 h", "setting": "[8]", "value": 0.35},
      {"measurement": "Activity", "setting": "JeKo-1 [9]", "value": "Active"},
      {"measurement": "pIC50", "setting": "Cytochrome P450 2C19", "value": 5.57},
      {"measurement": "inhibition in vivo at 0.5 mg/kg", "setting": "JeKo-1 [10]", "value": 67, "unit": "%"},
      {"measurement": "clearance", "setting": "[11]", "value": 43.3, "unit": "mL/min/kg"},
      {"measurement": "inhibition", "setting": "[12]", "value": "inactive"},
      {"measurement": "inhibition at 10 µM", "setting": "hERG (KCNH2)", "value": 9.2, "unit": "%"},
      {"measurement": "inhibition", "setting": "[13]", "value": "inactive"},
      {"measurement": "Vd", "setting": "[14]", "value": 0.99, "unit": "L/kg"},
      {"measurement": "Activity", "setting": "JeKo-1 [15]", "value": "Active"}
    ]}
  ]
}
